# Assay results gathered from unrelated publications.
SMILES,test system,setting,Cmax
N#C[C@@]12C[C@@H]1[C@@H](n1cnc3c(N[C@@H](C4CCC4)C4CC4)nc(I)nc31)[C@H](O)[C@@H]2O,"male Wistar rat, plasma","oral, 1 mg/kg",6.73 ng/mL
O=c1cc(-c2ccc(O)c(O)c2)oc2cc(O)cc(O)c12,"male Sprague-Dawley rat, plasma","oral, 30 mg/kg",40.1 ng/mL
Nc1ccc(/C=C/C(=O)NCc2cc3cc(-c4ccc(C(=O)N5CCC(F)(F)CC5)cc4)cc(-c4ccc(F)cc4)c3o2)cn1,"rat, plasma","oral, 3 mg/kg",5990 ng/mL
CC(=Nc1ccc(N=Cc2cnccn2)cc1)N(C)C,"male Sprague-Dawley rat, plasma","oral, 200 mg/kg",397 ng/mL
Cc1c(C(=O)O)ccc2c3n(nc12)[C@@H]1[C@H](C3)N(CC2CC2)[C@@]2(C(=O)Nc3cc(Cl)ccc32)[C@H]1c1cccc(Cl)c1F,"male rat, plasma","oral, 2 mg/kg",5.7 µM
C[C@H]1[C@@H](O)O[C@@H]2O[C@@]3(C)CC[C@H]4[C@H](C)CC[C@@H]1[C@@]24OO3,"Sprague-Dawley rat, plasma","oral, 10 mg/kg",227 ng/mL
O=C1c2ccncc2C(=O)c2c1[nH]c1ccccc21,"rat, plasma","intravenous, 1 mg/kg, single dose",3.25 µM
O=C(C=Cc1ccccc1)Nc1cc(-c2ccnc(N3CCC(O)CC3)c2)ccn1,"female Sprague-Dawley rat, plasma","intravenous, 5 mg/kg",324 ng/mL
O=C1CC[C@H](N2Cc3cc(N4CCN(CC5CCN(c6ccc([C@@H]7c8ccc(O)cc8CC[C@@H]7c7ccccc7)cc6)CC5)CC4)ccc3C2=O)C(=O)N1,"male Sprague-Dawley rat, plasma","oral, 20 mg/kg, fed",1040 ng/mL
CC1(CN)CCN(c2cnc3c(Sc4ccncc4Cl)n[nH]c3n2)CC1,"male Sprague-Dawley rat, plasma","oral, 10 mg/kg",142 ng/mL
COc1ccc2cc3n(c(=O)c2c1OC)CCc1cc2c(cc1-3)OCO2,"male Sprague-Dawley rat, blood","oral, 50 mg/kg",233 ng/mL
